In assay [1] the target is T1, Proteasome component C5 (Homo sapiens) (UniProt P20618).
T1 sequence (whole entry): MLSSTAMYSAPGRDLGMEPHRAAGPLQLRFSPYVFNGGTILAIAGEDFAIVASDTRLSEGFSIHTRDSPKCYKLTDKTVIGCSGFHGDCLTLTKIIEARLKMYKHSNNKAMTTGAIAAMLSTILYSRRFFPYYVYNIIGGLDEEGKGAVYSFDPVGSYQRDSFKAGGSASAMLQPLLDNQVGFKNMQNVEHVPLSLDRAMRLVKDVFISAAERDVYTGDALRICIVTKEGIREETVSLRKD
Put plainly: Inhibition of caspase-like activity of 20S proteasome in imatinib-resistant human SUP-B15 cells at 4 nM to 25 uM using Z-nLPnLD-aminoluciferin as substrate after 2 hrs by proteasome-Glo assay. The assay is classed as cell-based.

The next assay addresses Histone deacetylase 1 (Homo sapiens, UniProt Q13547). Put plainly: Inhibition of C-terminal FLAG-His-tagged full length recombinant human HDAC1 expressed in Sf21 insect cells using RHKK(Ac)AMC as substrate by fluorescence-based assay.
A short description of assay [2]: Cytotoxicity against human BCP-ALL cells derived from patient 4 after 72 hrs by CellTiter-Glo luminescent cell viability assay. The assay is classed as functional, cell-based.
The next assay deals with SUP-B15. Nature of the assay: Inhibition of HDAC6/chymotrypsin-like activity of 20S proteasome in imatinib-resistant human SUP-B15 cells assessed as increase in cleaved PARP expression at 0.1 to 10 uM after 24 hrs by immunoblot assay. It is filed as cell-based. In a few lines:
(§1)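 Cells exposed for 24 h at indicated concentrations; lysates immunoblotted for acetyl-α-tubulin, acetyl-histone H3, PARP, with GAPDH as loading control.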
In general terms: Immunoblotting shows a protein as a band on a membrane.

Another assay relates to KCL-22. Nature of the assay: Cytotoxicity against imatinib-resistant human KCL22 cells after 72 hrs by CellTiter-Glo luminescent cell viability assay. Particulars: KCL-22, 72 h. The assay is classed as functional, cell-based. In a few lines: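 Inhibitors dispensed in increasing concentrations (50 nM–25 μM) and cells exposed 72 h. Viability read by ATP-dependent luminescence (CellTiter-Glo). Raw data normalized to controls. IC50 obtained by sigmoid dose–response fit with non-linear regression.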
Background: Cellular ATP, detected with luciferase, serves as a proxy for viable cell number.

The target in assay [3] is T1, Proteasome component C5 (Homo sapiens). Nature of the assay: Inhibition of caspase-like activity of 20S proteasome in human SEM cells at 4 nM to 25 uM using Z-nLPnLD-aminoluciferin as substrate after 2 hrs by proteasome-Glo assay. It is filed as cell-based.
For assay [4], the system named is SEM cells. Put plainly: Inhibition of HDAC6/chymotrypsin-like activity of 20S proteasome in human SEM cells assessed as increase in phosphorylated JNK protein expression at 0.1 to 10 uM after 18 hrs by Western blot assay. It is filed as cell-based. In a few lines:
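Cells treated 18 h at indicated concentrations; lysates analysed by western blot for heat shock (Grp94, HSP70, HSP40, HSP27), UPR (BIP, ATF4, ATF6, pJNK) and autophagy (LC3B, p62) proteins.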

In assay [5] the target is T2, Protein deacetylase HDAC6 (Homo sapiens) (UniProt Q9UBN7).
T2 sequence (whole entry): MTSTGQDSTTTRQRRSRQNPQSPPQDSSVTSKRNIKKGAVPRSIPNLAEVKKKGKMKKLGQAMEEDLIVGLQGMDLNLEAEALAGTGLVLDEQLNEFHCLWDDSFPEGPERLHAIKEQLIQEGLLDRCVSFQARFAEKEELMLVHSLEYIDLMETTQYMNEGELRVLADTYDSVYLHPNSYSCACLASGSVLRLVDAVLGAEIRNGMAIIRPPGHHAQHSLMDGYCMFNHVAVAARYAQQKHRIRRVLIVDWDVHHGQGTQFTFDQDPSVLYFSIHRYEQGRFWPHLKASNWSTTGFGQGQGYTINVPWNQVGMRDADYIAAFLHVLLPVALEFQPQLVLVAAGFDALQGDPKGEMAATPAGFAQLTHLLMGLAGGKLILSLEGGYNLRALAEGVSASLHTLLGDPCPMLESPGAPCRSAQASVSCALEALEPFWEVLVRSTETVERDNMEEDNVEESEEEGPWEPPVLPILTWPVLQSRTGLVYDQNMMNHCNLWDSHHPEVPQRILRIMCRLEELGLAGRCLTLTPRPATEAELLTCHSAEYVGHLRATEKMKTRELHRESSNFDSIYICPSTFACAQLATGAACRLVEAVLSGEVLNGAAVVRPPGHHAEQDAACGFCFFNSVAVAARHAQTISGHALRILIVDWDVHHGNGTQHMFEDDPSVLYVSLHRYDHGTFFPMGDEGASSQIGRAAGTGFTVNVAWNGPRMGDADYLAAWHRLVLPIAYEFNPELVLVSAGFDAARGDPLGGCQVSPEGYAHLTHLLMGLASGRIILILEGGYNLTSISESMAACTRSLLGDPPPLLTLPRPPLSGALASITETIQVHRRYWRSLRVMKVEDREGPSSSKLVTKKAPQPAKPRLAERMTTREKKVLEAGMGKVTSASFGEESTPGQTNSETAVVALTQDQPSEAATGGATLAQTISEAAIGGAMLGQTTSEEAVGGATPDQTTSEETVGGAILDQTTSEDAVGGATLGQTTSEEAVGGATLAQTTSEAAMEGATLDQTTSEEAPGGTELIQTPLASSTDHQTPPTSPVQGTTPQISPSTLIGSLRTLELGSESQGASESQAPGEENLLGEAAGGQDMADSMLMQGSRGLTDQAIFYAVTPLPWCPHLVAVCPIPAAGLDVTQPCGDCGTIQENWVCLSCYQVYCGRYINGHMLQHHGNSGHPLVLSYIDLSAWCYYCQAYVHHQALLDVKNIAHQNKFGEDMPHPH
Put plainly: Inhibition of HDAC6 in imatinib-resistant human SUP-B15 cells assessed as increase in acetyl-alpha tubulin expression at 0.1 to 10 uM after 24 hrs by immunoblot assay. It is filed as cell-based. Summed up:
as §1

The target in assay [6] is T2, Protein deacetylase HDAC6 (Homo sapiens). Put plainly: Inhibition of HDAC6 in human HL60 cells assessed as increase in acetyl-alpha tubulin expression at 0.1 to 10 uM after 24 hrs by immunoblot assay. The assay is classed as cell-based. In a few lines: as §1
In assay [7] the target is T3, Proteasome Macropain subunit MB1 (Homo sapiens, UniProt P28074).
T3 sequence (P28074 whole entry): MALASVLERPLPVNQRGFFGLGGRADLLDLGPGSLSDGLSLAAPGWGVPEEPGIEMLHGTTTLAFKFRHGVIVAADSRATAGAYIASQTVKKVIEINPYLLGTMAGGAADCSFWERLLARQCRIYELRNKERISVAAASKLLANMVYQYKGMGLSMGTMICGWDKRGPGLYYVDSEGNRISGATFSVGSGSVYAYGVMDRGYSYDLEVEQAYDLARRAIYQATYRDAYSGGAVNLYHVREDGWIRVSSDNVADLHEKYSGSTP
Nature of the assay: Inhibition of chymotrypsin-like activity of 20S proteasome in human HL60 cells using Suc-LLVY aminoluciferin as substrate after 2 hrs by proteasome-Glo assay. It is filed as cell-based.

Assay [8] has as its system SEM cells. Nature of the assay: Cell cycle arrest in human SEM cells assessed as reduction in cell levels at G2/M phase at IC50 to 2 times IC50 after 48 hrs by propidium iodide staining-based FACS analysis. It is filed as functional. (A flow cytometer gives signals particle by particle.)
Assay [9] deals with SEM cells. Nature of the assay: Induction of apoptosis in human SEM cells at IC50 to 2 times IC50 after 48 hrs by annexin V/propidium iodide staining-based FACS analysis relative to control. The assay is classed as functional. Summed up: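 After 48 h treatment at IC50 or 2x IC50, cells double-stained with annexin V and PI and analysed by FACS. Cells scored as living, early apoptotic (annexin V+), late apoptotic (both+) or necrotic (PI+).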

Active and inactive are the calls of the source. The calls are words filed in the database; no cut-off is given here.

Chain of Histone deacetylase 1 (Q13547 whole entry): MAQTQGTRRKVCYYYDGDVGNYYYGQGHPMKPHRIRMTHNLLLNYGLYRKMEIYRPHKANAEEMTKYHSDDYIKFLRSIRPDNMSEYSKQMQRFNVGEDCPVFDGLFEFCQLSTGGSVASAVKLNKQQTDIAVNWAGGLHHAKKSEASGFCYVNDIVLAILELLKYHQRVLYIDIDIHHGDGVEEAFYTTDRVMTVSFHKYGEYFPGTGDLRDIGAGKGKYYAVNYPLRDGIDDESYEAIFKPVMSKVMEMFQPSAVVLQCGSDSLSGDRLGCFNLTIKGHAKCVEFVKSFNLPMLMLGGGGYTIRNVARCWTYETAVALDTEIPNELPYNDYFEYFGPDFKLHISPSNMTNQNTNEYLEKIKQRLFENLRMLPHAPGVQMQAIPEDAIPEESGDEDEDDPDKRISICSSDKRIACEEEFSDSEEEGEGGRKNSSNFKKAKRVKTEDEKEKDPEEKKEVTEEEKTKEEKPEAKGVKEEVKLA

In general, IC50 refers to the midpoint of a concentration-inhibition curve. Take `C[C@H](NC(=O)[C@H](CC(=O)NCC(C)(C)C)NC(=O)c1ccc(C(=O)NO)cc1)C(=O)NCc1ccccc1`: the inhibition entry in [1] and in assay [3] was “inactive” in each case. Further, the concentration for half-maximal inhibition (IC50) at Histone deacetylase 1 was found to be 6900 nM; in assay [2], 1510 nM; in the assay with KCL-22, 2580 nM; in [7], 260 nM. Moreover, the inhibition entry (in the assay on SUP-B15; with SEM cells [4]; in assay [5]; in [6]) was “Active” in each case. Further, in the assay on SEM cells [8], the outcome was Active. For the same compound, the “fold change (FC)” value with SEM cells [9] came to 5.

Source of the values: ChEMBL document CHEMBL4152390, “Discovery of the First-in-Class Dual Histone Deacetylase-Proteasome Inhibitor” (J Med Chem, 2018).
